Source: PubChem BioAssay (several laboratories)
The entries come from a sample that favours hits as a whole.
TLR9-MyD88 block: TLR9-MyD88 interaction inhibition; hit rate 0.21% among 340,000; Q9NR96+Q99836; inhibition, % at 4.98 µM; CHO BLA complementation TLR9-MyD88, CCF4 FRET ratio;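 active = inhibition above the mean over all tested compounds plus 3 SD, cut at about 21% in these data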;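 also: 0% = DMSO only wells and 100% = clavulanate BLA inhibitor control wells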
CHOP UPR activ: activators of apoptotic arm of unfolded protein response (CHOP) | CHO-CHOP luciferase reporter, UPR activation, luminescence; percent of tunicamycin response over DMSO baseline | activation, % at 10 µM | hit rate 0.34% among 330,000;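 active = at 10 µM dose, activation of 40% or more, normalized to positive control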;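 also: 100% = tunicamycin at 10 µg/mL and 0% = DMSO alone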
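Assay system: CHO cells with stable CHOP pathway luciferase reporter; Buffer or medium: F12 plus 10% serum; Times: 16-18 h cell attachment, then 6 h compound exposure, 37 °C; Signal: luciferase luminescence; Read-out basis: percent activation relative to tunicamycin control; Control set: tunicamycin high control, DMSO low control.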
UPR XBP1 act: activators of adaptive arm of unfolded protein response (XBP1); CHO-XBP1 luciferase reporter, IRE1-XBP1 UPR activation, luminescence; percent of tunicamycin response, DMSO as zero; activation, % at 20 µM; hit rate 0.33% among 330,000;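 active = versus positive control, 20 µM dose yields 30% or more activation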;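 also: 100% = tunicamycin at 10 µg/mL and 0% = DMSO only wells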
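Assay system: CHO-XBP1 luciferase reporter cells; Schedule: 6 h treatment, 37 °C; Detection: glow luminescence from Steady-Glo reagent; Benchmarks: high control tunicamycin 10 µg/mL final, low control DMSO vehicle only.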
NOD2-RIPK2 inh: inhibitors of human NOD2-RIPK2 interaction; O43353; CHO BLA complementation NOD2-RIPK2, CCF4 ratio; inhibition, % at 4.98 µM; hit rate 0.38% among 360,000; AID 624267; in the data active = inhibition above about 21%;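 also: 0% = vehicle only and 100% = reference blocker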
TLR4 MyD88 comp: TLR4-MyD88 interaction inhibition in cells; O00206+Q99836; hit rate 0.18% among 200,000; HeLa CL3-4 TLR4/MyD88 BLA complementation, FRET ratio; inhibition, % at 8.4 µM; in the data active = inhibition above about 25%;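 also: 0% = vehicle and 100% = reference inhibitor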
Target sequence (O00206 whole entry, looked up): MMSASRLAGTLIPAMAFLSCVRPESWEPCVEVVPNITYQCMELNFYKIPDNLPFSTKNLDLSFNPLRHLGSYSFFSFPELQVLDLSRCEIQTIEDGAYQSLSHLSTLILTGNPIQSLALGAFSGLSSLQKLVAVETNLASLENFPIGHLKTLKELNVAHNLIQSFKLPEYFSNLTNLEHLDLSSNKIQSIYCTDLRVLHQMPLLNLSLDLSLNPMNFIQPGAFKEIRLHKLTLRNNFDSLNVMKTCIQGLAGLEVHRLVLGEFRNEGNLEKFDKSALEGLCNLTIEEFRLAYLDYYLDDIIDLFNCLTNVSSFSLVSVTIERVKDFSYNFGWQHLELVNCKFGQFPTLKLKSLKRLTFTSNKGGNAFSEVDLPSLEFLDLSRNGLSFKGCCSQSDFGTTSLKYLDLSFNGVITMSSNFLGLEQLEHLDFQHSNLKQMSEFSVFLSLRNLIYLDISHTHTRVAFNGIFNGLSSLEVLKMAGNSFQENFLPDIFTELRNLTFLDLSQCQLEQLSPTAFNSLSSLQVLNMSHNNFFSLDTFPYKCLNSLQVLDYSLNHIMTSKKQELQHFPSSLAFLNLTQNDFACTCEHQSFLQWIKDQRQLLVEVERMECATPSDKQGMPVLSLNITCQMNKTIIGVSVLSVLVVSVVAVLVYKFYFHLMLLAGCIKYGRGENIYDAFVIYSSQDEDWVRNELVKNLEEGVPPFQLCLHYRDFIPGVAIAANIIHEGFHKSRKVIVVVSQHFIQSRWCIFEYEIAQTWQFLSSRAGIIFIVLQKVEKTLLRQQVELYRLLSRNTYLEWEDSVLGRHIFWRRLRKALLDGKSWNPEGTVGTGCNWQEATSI
Target sequence (Q99836 whole entry, looked up): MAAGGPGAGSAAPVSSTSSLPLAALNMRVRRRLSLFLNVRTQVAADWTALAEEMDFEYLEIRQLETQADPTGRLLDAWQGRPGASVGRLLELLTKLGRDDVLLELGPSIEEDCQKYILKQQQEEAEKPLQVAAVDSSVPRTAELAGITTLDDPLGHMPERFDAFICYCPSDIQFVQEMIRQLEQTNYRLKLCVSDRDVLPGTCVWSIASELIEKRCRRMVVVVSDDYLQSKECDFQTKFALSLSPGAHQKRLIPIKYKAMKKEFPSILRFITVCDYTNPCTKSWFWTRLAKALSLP
CHOP inh: inhibitors of CHOP induction in ER stress response | CHO-K1 CHOP-promoter luciferase, tunicamycin-induced, 15-18 h | inhibition, % at 10 µM | hit rate 3.8% among 220,000 | AID 2732;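 active = compounds that reduced the stress-induced luciferase reporter signal by more than about 70% of percent inhibition, limit read from the data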;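 also: 0% = tunicamycin plus vehicle and 100% = wells without tunicamycin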
TLR4 MyD88 cnf: TLR4-MyD88 interaction inhibition confirmed. shares compounds with TLR4 MyD88 comp. HeLa CL3-4 BLA complementation, CCF4 FRET ratio. inhibition, % at 8.4 µM. hit rate 50% among 350;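 active = mean inhibition across three repeat runs above about 25% carried over from the earlier screen, limit read from the data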;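 also: plate controls were DMSO only for no effect and clavulanic acid blocking BLA at full dose for full effect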
BLA inhibitor ct: beta-lactamase inhibition flagged in TLR4-MyD88 counter-screen | shares compounds with TLR4 MyD88 comp | HeLa BLA reporter, CCF4 FRET ratio | inhibition, % at 8.4 µM | hit rate 63% among 350 | AID 1237;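 active = mean inhibition over three repeats above about 26% taken from the earlier screen, limit read from the data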;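 also: HeLa cells stably expressing beta-lactamase reporter as counterscreen for TLR4-MyD88 inhibitors; 0% = DMSO and 100% = clavulanic acid full inhibition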
CHOP inh conf: confirmation of CHOP induction inhibitors; AID 504437; inhibition, % at 10 µM; CHO-CHOP promoter luciferase reporter, tunicamycin-induced, luminescence; shares compounds with CHOP inh; hit rate 45% among 2,100;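 active = mean of three repeat readings of reporter signal inhibition above a set limit, cut at about 70% in these data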;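 also: 0% = tunicamycin plus vehicle and 100% = wells lacking tunicamycin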
TLR9-MyD88 cf: confirmation of human TLR9-MyD88 binding inhibitors; inhibition, % at 4.98 µM; AID 540250; shares compounds with TLR9-MyD88 block; hit rate 51% among 680; CHO TLR9/MyD88 BLA complementation, CCF4 FRET ratio;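 active = mean inhibition across three repeats above about 21% taken from the earlier screen, limit read from the data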;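 also: blue over green emission ratio reports constitutive TLR9 MyD88 association via BLA complementation; 0% = DMSO vehicle wells and 100% = clavulanate BLA inhibitor wells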
BLA counter-1: non-selective beta-lactamase inhibitors in TLR9-MyD88 counter-screen; hit rate 7% among 680; inhibition, % at 4.98 µM; CHO-BLA cells, CCF4 FRET ratio, BLA reporter; shares compounds with TLR9-MyD88 block;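 active = mean inhibition above a 50% cutoff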;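 also: counterscreen of TLR9-MyD88 hits on CMV-driven BLA in CHO-K1 cells; 0% = DMSO alone and 100% = clavulanate blocking BLA; higher means less blue over green ratio so more BLA blockade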
TLR9 CHO tox: CHO cell toxicity counter-screen for TLR9-MyD88 inhibitors; hit rate 39% among 680; shares compounds with TLR9-MyD88 block; TLR9-MyD88 CHO cells cytotoxicity, luminescence; inhibition, % at 4.98 µM; in the data active = inhibition above about 11%
NOD2 RIPK2 conf: NOD2-RIPK2 interaction inhibition confirmed; hit rate 70% among 1,200; inhibition, % at 4.98 µM; CHO cells, NOD2-RIPK2 BLA complementation, CCF4 FRET; shares compounds with NOD2-RIPK2 inh;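 active = mean inhibition across replicates above a set limit taken from the earlier primary screen, cut at about 21% in these data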;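 also: 0% = DMSO-only wells and the high end = clavulanate BLA-blocked wells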
BLA counter-2: NOD2-RIPK2 counterscreen BLA reporter activity | shares compounds with NOD2-RIPK2 inh | CHO BLA reporter, CCF4 FRET ratio | inhibition, % at 4.98 µM | hit rate 57% among 1,200;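 active = mean inhibition above the low-control mean inhibition plus three low-control SD, cut at about 11% in these data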;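 also: 0% = DMSO only wells and 100% = clavulanate high control wells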
The depositor's hits bear a star.

What do the screens show for `COC(=O)[C@]12OC[C@]34C([C@@H](O)[C@@H]1O)[C@]1(C)CC(=O)C(O)=C(C)[C@@H]1C[C@H]3OC(=O)[C@H](O)[C@@H]24` (some centres undefined)?
TLR9-MyD88 block: -6; CHOP UPR activ: -5; UPR XBP1 act: -4; NOD2-RIPK2 inh: 26*; CHOP inh: 104*; CHOP inh conf: 108*

How did Cc1ccc(NP(=O)(Oc2ccccc2)Oc2ccccc2)cc1 do in these assays?
TLR9-MyD88 block: -9; NOD2-RIPK2 inh: -2

How did CCOC(=O)C1(CCOc2ccccc2)CCN(Cc2ccc(C)s2)CC1 do in these assays?
TLR9-MyD88 block: -3; CHOP UPR activ: -1; UPR XBP1 act: -2; NOD2-RIPK2 inh: 3; TLR4 MyD88 comp: -12; CHOP inh: 101*; CHOP inh conf: 57

What do the screens show for `Cc1ccc(NP(=O)(Oc2ccccc2F)Oc2ccccc2F)cc1`?
TLR9-MyD88 block: -9; CHOP UPR activ: 0; UPR XBP1 act: -2; NOD2-RIPK2 inh: 0; TLR4 MyD88 comp: -3; CHOP inh: 98*; CHOP inh conf: 101*

How did Cc1cccc(NP(=O)(Oc2ccccc2F)Oc2ccccc2F)c1C do in these assays?
TLR9-MyD88 block: -3; CHOP UPR activ: 1; UPR XBP1 act: -3; NOD2-RIPK2 inh: -8; TLR4 MyD88 comp: -7; CHOP inh: 58

How did CCOC(=O)[C@]12Cc3ccc4ccccc4c3[C@H]1N(Cc1ccccc1)C(=O)c1ccccc12 do in these assays?
NOD2-RIPK2 inh: -8

How did CCCCCCn1c(=O)c(C(=O)Nc2cnccn2)c(O)c2ccccc21 do in these assays?
TLR9-MyD88 block: -6; CHOP UPR activ: 14; UPR XBP1 act: 4; NOD2-RIPK2 inh: -1; TLR4 MyD88 comp: 9; CHOP inh: 96*; CHOP inh conf: 120*

Results for O=c1[nH]c(=O)n(CCC2=CCCCC2)c(O)c1/C=N/Nc1ccccc1 ?
TLR9-MyD88 block: 8; CHOP UPR activ: 2; UPR XBP1 act: -1; NOD2-RIPK2 inh: -18; TLR4 MyD88 comp: -4; CHOP inh: 61

Results for COc1ccc(CCn2c(O)c(C=Nc3ccc(NC(C)=O)cc3)c(=O)[nH]c2=O)cc1OC ?
CHOP UPR activ: 0; UPR XBP1 act: -4; NOD2-RIPK2 inh: -1; CHOP inh: 2

Results for C=CC12CN(C)C3C4COC(CC41)C1(C(=O)Nc4ccccc41)C32 (centres undefined) ?
NOD2-RIPK2 inh: -5

What do the screens show for `O=C1NC(=O)C(=Cc2ccc(SC3CCCCC3)o2)C(=O)N1`?
TLR9-MyD88 block: 14; CHOP UPR activ: 2; UPR XBP1 act: 1; NOD2-RIPK2 inh: -9; TLR4 MyD88 comp: 10; CHOP inh: 108*; CHOP inh conf: 55

What do the screens show for `Oc1ccc2c3c1OC1c4[nH]c5ccccc5c4C[C@@]4(O)C(C2)N(CC2CC2)CC[C@]314` (some centres undefined)?
TLR9-MyD88 block: -7; CHOP UPR activ: 0; UPR XBP1 act: 0; NOD2-RIPK2 inh: 11

What do the screens show for `CCN1C[C@]2(C)CC[C@H](O)[C@@]34C5C[C@@H]6[C@@H](OC)C[C@@](O)(C5[C@H]6O)[C@@H](CC23)C14` (some centres undefined)?
CHOP inh: 24

Results for CC[C@H](C)[C@@H]1O[C@@]2(C=CC1C)CC1C[C@@H](CC=C(C)C(O[C@H]3CC(OC)C(O[C@H]4CC(OC)C(O)C(C)O4)C(C)O3)C(C)C=CC=C3CO[C@@H]4C(O)C(C)=C[C@@H](C(=O)O1)[C@]34O)O2 (some centres undefined) ?
CHOP UPR activ: 36; UPR XBP1 act: 50*

How did CCCCN1C(=O)/C(=C/C=C/c2ccco2)C(=O)NC1=S do in these assays?
TLR9-MyD88 block: 2; NOD2-RIPK2 inh: 8; TLR4 MyD88 comp: 0; CHOP inh: -30

What do the screens show for `O=c1[nH]c2ccccc2n1C1CCN(C(CCc2ccccc2)c2nnnn2C2CCCC2)CC1` (centres undefined)?
NOD2-RIPK2 inh: -7

Results for CCc1ccc(NP(=O)(Oc2ccccc2F)Oc2ccccc2F)cc1 ?
TLR9-MyD88 block: 2; CHOP UPR activ: -1; UPR XBP1 act: -4; NOD2-RIPK2 inh: -3; TLR4 MyD88 comp: 3; CHOP inh: 98*; CHOP inh conf: 102*

How did CCN1C(=O)C(=Cc2ccc(C)s2)C(=O)N(CC)C1=S do in these assays?
TLR9-MyD88 block: 7; CHOP UPR activ: 9; UPR XBP1 act: 9; NOD2-RIPK2 inh: -3; TLR4 MyD88 comp: 4; CHOP inh: 106*; CHOP inh conf: -23

How did O=c1cc(C(F)(F)F)c2cc3c4c(c2o1)CCCN4CCC3 do in these assays?
TLR9-MyD88 block: 46*; CHOP UPR activ: 0; UPR XBP1 act: -1; NOD2-RIPK2 inh: 68*; TLR4 MyD88 comp: 54*; CHOP inh: 93*; TLR4 MyD88 cnf: 49*; BLA inhibitor ct: 81*; TLR9-MyD88 cf: 51*; BLA counter-1: 55*; TLR9 CHO tox: -1; NOD2 RIPK2 conf: 63*; BLA counter-2: 76*

How did Cc1cc(C)cc(N2C(=O)NC(=O)/C(=C\C=C\c3ccco3)C2=O)c1 do in these assays?
TLR9-MyD88 block: -2; NOD2-RIPK2 inh: 4; TLR4 MyD88 comp: 2; CHOP inh: 107*; CHOP inh conf: -16
